Screening results deposited in PubChem BioAssay by several laboratories.
An excerpt weighted towards active compounds, which were near 8.4% of everything screened.
E coli WT exp: growth inhibitors of E. coli BW25113 wild type; OD600 absorbance; growth inhibition, % at 100 µM; actives 0.15% (n = 98,000); AID 710;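 active = growth inhibition above about 50% at one test dose, limit read from the data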;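 also: growth measured after 20 h incubation at 37 °C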
Cav3 T inh: inhibitors of human Cav3.2 T-type calcium channel; O95180; Cav3.2-expressing cells, Fluo-4 calcium fluorescence FDSS; active compounds read low; B-score at 10 µM; actives 4% (n = 100,000);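 active = single-dose well whose peak fluorescence ratio is a statistical outlier from its plate by either plate-standardised score or position-corrected B-score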
Target sequence (O95180 whole entry, looked up): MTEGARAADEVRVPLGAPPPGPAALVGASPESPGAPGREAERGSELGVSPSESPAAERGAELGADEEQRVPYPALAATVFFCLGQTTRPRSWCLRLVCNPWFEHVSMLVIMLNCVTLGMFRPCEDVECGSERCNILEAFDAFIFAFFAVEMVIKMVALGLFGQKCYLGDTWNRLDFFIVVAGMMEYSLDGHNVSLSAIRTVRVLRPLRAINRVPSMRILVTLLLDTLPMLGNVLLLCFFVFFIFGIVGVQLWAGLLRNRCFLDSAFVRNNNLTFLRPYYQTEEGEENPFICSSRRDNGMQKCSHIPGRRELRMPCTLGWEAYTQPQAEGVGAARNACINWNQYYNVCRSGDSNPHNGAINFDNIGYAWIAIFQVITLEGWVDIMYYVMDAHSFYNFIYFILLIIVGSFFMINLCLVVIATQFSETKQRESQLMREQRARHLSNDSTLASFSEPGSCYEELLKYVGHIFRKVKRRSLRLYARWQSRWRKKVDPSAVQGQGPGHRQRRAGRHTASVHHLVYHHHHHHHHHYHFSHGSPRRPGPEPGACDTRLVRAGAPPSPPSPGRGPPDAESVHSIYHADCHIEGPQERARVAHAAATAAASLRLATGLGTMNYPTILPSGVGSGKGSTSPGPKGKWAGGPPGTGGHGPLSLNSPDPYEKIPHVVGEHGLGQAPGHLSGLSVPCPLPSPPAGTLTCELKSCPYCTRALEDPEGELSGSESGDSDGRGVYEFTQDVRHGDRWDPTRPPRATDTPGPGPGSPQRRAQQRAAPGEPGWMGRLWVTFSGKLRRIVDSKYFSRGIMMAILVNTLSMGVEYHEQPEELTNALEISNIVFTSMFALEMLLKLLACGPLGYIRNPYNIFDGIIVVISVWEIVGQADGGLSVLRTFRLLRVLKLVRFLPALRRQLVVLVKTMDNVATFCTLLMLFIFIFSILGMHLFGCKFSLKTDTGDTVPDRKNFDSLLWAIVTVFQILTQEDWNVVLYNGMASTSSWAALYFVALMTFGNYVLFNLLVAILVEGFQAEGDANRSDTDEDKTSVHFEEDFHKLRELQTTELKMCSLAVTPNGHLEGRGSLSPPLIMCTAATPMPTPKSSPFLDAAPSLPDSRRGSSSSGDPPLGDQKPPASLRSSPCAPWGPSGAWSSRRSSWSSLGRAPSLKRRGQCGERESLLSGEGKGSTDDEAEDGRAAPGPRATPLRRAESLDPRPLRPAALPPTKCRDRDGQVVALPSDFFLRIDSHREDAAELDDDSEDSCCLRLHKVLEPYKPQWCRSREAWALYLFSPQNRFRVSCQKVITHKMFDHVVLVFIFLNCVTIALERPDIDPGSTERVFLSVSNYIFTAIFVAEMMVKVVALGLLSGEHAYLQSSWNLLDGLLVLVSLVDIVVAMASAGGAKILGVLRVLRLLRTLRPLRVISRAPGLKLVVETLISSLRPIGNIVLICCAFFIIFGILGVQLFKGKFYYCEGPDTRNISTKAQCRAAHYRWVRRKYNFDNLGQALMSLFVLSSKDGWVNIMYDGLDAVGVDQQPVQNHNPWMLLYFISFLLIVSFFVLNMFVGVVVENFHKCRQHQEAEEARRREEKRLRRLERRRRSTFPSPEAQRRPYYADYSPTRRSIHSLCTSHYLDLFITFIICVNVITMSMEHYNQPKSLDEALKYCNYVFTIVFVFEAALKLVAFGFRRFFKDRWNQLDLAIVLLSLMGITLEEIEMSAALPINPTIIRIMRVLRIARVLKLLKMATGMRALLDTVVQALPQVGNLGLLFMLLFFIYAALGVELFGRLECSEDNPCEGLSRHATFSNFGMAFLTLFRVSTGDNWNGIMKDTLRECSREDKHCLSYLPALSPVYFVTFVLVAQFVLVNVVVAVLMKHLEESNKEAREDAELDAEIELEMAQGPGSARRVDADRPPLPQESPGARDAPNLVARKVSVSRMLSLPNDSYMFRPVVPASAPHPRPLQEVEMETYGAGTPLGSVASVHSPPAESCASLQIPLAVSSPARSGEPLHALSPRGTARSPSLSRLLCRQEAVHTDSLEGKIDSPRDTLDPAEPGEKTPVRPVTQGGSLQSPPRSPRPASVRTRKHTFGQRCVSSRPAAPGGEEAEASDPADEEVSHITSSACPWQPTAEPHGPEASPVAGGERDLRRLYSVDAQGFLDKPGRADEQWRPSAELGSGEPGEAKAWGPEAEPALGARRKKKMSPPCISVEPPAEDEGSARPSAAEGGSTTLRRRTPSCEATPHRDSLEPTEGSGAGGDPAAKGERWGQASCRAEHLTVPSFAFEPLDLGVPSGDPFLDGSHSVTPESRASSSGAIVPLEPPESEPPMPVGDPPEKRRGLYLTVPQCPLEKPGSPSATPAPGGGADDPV
PostGolgi ctrl: growth of the yeast control strain, post-Golgi counter-screen; efflux-deficient yeast background strain, growth absorbance A615, 16 h; inhibition, % at 10 µM; actives 5% (n = 98,000)
tolC growth inh: growth inhibitors of E. coli BW25113 tolC mutant; OD615; growth inhibition, % at 10 µM (by protocol); actives 2.2% (n = 65,000);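 active = growth inhibition at or above a cutoff equal to the mean over every tested compound plus 3 SD, cut at about 60% in these data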;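 also: growth measured after 20 h incubation at 37 °C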
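signal = optical density read at 615 nm | test system = E. coli ΔtolC::kan strain BW25113 | timing = 20 h compound exposure of bacteria at 37 °C | buffer or medium = LB medium plus 50 µg/mL kanamycin | compound dosing = 10 µM final, single dose | evaluation = % inhibition of E. coli growth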
PostGolgi yeast: growth inhibition of a yeast mutant, post-Golgi transport screen; post-Golgi transport phenotypic cell assay; inhibition, % at 10 µM; actives 0.9% (n = 98,000); AID 739;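 also: yeast cells grown in 1536-well plates; yeast grown about 18 h at 30C before absorbance read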
* hit, by the source's call; / = not tested or not shown. Rule as the data show it, unless noted: active = inhibition above about 30%; inactive = the rest.

SMILES | E coli WT exp | Cav3 T inh | PostGolgi ctrl | tolC growth inh | PostGolgi yeast
Cc1ccc2nc(N3C(=O)C(O)=C(C(=O)c4cc5ccccc5o4)C3c3cccs3)sc2c1 (stereo not drawn) | -15 | / | 6 | / | -7
Cc1nc2ccccc2c(=O)n1NC(=O)c1ccccc1Cl | -6 | 0.47 | 4 | -17 | -7
CCc1nn(C(C)C(=O)N2CCc3ccccc3C2)c(=O)c2cc3occc3n12 (stereo not drawn) | 0 | -1.5 | 8 | 3 | -2
CC(=O)NC1(c2ccccc2)CCN(c2nc(C)cc(C)n2)CC1 | 1 | 1.1 | 0 | 1 | -9
S=C(c1ccc(Br)cc1)N1CCN(Cc2ccccc2)CC1 | -14 | -1.1 | 33* | / | -3
CCOC(=O)CSc1nc2ccc(N3CCOCC3)cc2c(=O)n1Cc1ccccc1 | -2 | -1.6 | 14 | / | 1
N#Cc1nc(Cc2ccccc2)oc1N1CCN(c2ccccc2)CC1 | -12 | -4.8* | 9 | 46 | 5
COc1ccccc1OCC(=O)N(Cc1nc(-c2ccc(Cl)cc2)no1)C(C)C | -15 | -5* | 46* | 10 | -8
Clc1ccc(-n2nnc(-c3cccnc3Cl)n2)cc1Cl | / | -0.59 | / | / | /
CCn1ncc(/C=N/NC(=O)c2ccc3c(c2)OCO3)c1C | -4 | -0.27 | 33* | / | 3
CCOCCCNC(=O)CS(=O)(=O)Cc1nc(-c2cccc(OC)c2)oc1C | 4 | 0.44 | -1 | -6 | -3
Cc1noc(/C=C/N(C)C)c1S(=O)(=O)N1CCCC(C(=O)NC(C)c2ccccc2)C1 (stereo not drawn) | 0 | 0.49 | 3 | -2 | 1
Cc1cccc(N2CCN(C(=O)C3CCN(S(=O)(=O)c4cccc5nsnc45)CC3)CC2C)c1 (stereo not drawn) | -4 | -3.4* | 12 | 16 | 22
CCNc1nc(CC)nc2c1oc1ccccc12 | -1 | -0.0054 | 5 | 8 | -12
CCn1c(=O)c(C(=O)Nc2cnccn2)c(O)c2ccccc21 | / | / | / | 19 | /
COCCNCCCCOc1c(Cl)cc(C)cc1Br | 10 | 1.3 | -4 | / | 17
CCCC(=O)NC(=S)Nc1cccc(Cl)c1N1CCCCC1 | 2 | -5* | 16 | / | -6
Cc1ccc(C)c(C(=O)NCc2ccncc2)c1 | 17 | 0.4 | -3 | 1 | 35*
COC(=O)c1c(NC(=O)c2nn(C)cc2Cl)sc2c1CCCC2 | -4 | -1.7 | 33* | -1 | -2
CC(C)OC(=O)CSc1nc(-c2ccc(F)cc2)cc(C(F)(F)F)n1 | / | -1.8 | / | / | /
COc1cc(/C=C2/CCC/C(=C\c3cc(O)c(OC)c(Cl)c3)C2=O)cc(Cl)c1O | -10 | 2.1 | 22 | / | 2
CC1=CC(C)(C)N2C(=O)C3(SCC(=O)N3c3ccc(O)cc3)c3cc(C)cc1c32 (stereo not drawn) | 4 | -7.4* | 15 | 87* | -2
c1ccc2c(-c3c[nH]c4ccccc34)c3ccccc3nc2c1 | -10 | / | 50* | / | 1
Oc1ccccc1-c1cc(-c2ccc3c(c2)OCCO3)n[nH]1 | 24 | / | 4 | 99* | 2
CCOc1cc(N2CCOCC2)c(OCC)cc1NC(=O)CN1CCc2ccccc2C1 | 1 | -1.2 | 39* | 35 | 9
SMILES | E coli WT exp | Cav3 T inh | PostGolgi ctrl | tolC growth inh | PostGolgi yeast
COc1ccc(-n2c(O)c(Cc3ccccc3)c(=O)n3nc(-c4ccccc4)c(=O)cc23)cc1 | / | 0.85 | / | / | /
Cc1ccc2c(c1)N(CC(=O)NC1CCCc3ccccc31)C(=O)CO2 (stereo not drawn) | -12 | -1.5 | 34* | -16 | -2
NS(=O)(=O)c1cccnc1Nc1cccc(Cl)c1Cl | -9 | -0.33 | 23 | / | 4
CC1(C)CC2CC(C)(CN2C(=O)c2cc(-c3ccccc3O)on2)C1 (stereo not drawn) | -10 | -0.06 | 78* | 95* | 11
CC(=O)c1ccc(N2CCC(c3cc(-c4ccc(Cl)cc4Cl)n[nH]3)CC2)c([N+](=O)[O-])c1 | -21 | -0.019 | 4 | / | 15
Oc1c(CN2CCc3ccccc3C2)cc(Cl)c2cccnc12 | 86* | / | 3 | 64* | 1
Cc1ccccc1-n1nnnc1SCc1csc(-c2ccccc2)n1 | -13 | -4.5* | 25 | 55 | -7
Cc1nc2ccccn2c1/C(O)=C1\C(=O)C(=O)N(CCCn2ccnc2)C1c1ccncc1 (stereo not drawn) | 11 | 0.3 | 16 | -18 | 13
COCCNC(=O)c1onc(CSc2ccncc2)c1C(=O)NCCOC | / | 0.27 | / | / | /
Cc1ccc(Cn2c(Sc3nnc(C)s3)nc3c2c(=O)[nH]c(=O)n3C)cc1 | 6 | 1.9 | 2 | -4 | -2
CCOC(=O)CC(=O)CSc1ccc2nnc(-c3ccccc3)n2n1 | 3 | 0.98 | 6 | 6 | 6
CCOc1ccc2nc(NC(=O)CS(=O)(=O)c3ccc(C)cc3)sc2c1 | -19 | -0.69 | 23 | / | 1
O=c1c2[nH]c3ccc(Br)cc3c2ncn1CCCn1ccnc1 | 1 | 0.045 | 23 | -9 | 33*
CCCCc1ccc(NS(=O)(=O)c2cccs2)cc1 | 26 | -5* | 37* | / | -4
CCOC(=O)Oc1ccc2oc(=O)cc(C)c2c1 | -2 | 0.49 | 5 | -7 | 5
COc1ccc(CCNc2c([N+](=O)[O-])c(=O)oc3ccccc23)cc1OC | -10 | 0.55 | 22 | / | 17
CCOc1ccc(C(=O)N2CCCC2)cc1 | / | 0.048 | / | / | /
Cc1ccc2nc(NC(=O)CCNS(=O)(=O)c3cccs3)sc2c1 | 1 | -1.8 | 36* | 11 | 14
Nn1c(SCc2csc(-c3ccccc3)n2)nnc1-c1cccs1 | 0 | 0.011 | 0 | -4 | 4
Cc1ccc(-n2ncc3c(NCc4ccccn4)ncnc32)c(C)c1 | 4 | 0.1 | 13 | 7 | 3
CCCCn1c(-c2nonc2N)nc2ccccc21 | -8 | -3.5 | 10 | / | 0
Cc1nn(Cc2c(F)c(F)c(F)c(F)c2F)c(C)c1NC(=O)c1ccc(COc2cc(Cl)ccc2Cl)cc1 | 0 | -1.6 | 7 | / | 8
N#Cc1c2n(c3c(=O)n(Cc4ccccc4)cnc13)CCCC2 | 4 | 1.8 | 7 | 7 | 0
CCCC[C@@H]1C[C@H]1[C@@H](NC(=O)c1cccs1)c1ccc(C(F)(F)F)cc1 | / | -2.3 | / | / | /
O=C(Nc1ccccc1N1CCOCC1)c1ccc2ccccc2n1 | -7 | 0.54 | 21 | 14 | 6
SMILES | E coli WT exp | Cav3 T inh | PostGolgi ctrl | tolC growth inh | PostGolgi yeast
O=C(NNC(=O)c1ccc([N+](=O)[O-])o1)c1ccccc1 | 100* | -0.086 | -2 | / | 2
CC1=C(C(=O)Nc2ccccc2)C(c2ccco2)NC(=S)N1 (stereo not drawn) | -10 | -0.03 | 4 | / | -4
CCCCC(CC)C(=O)NCCCN1CCN(CCCNC(=O)C(CC)CCCC)CC1 (stereo not drawn) | 4 | -7.3* | -1 | -14 | -5
CCCCNC(=O)Nc1ccccn1 | 0 | 0.14 | 33* | / | 4
COCCn1c(SCc2csc(-c3ccccc3)n2)nc2ccccc21 | -27 | -3.3 | 30* | 57 | -1
O=C(COC(=O)[C@H](Cc1ccccc1)NS(=O)(=O)c1ccccc1F)NC1CCCCC1 | 6 | -4.9* | -1 | / | -10
